In ChEMBL document CHEMBL2029296 (J Med Chem, 2012):
Calls of active or inactive are those of the source. No cut-off for these calls is given here.

Legend:
Adenosine receptor A1 = biological target: T1, Adenosine receptor A1 (Homo sapiens, UniProt P30542); experiment: Displacement of [3H]DPCPX from human A1 adenosine receptor expressed in CHO cell membrane; assay type: cell membranes
T1 sequence (P30542 whole entry): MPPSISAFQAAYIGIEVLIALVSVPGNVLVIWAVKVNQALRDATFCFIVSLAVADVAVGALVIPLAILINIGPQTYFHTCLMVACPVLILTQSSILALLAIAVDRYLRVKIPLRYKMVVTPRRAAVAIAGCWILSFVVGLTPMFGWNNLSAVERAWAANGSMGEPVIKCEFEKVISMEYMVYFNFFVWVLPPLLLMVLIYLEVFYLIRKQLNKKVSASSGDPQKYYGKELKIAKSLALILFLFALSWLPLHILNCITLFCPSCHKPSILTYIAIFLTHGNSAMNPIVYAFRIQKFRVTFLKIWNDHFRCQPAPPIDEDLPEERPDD

Adenosine receptor A3 = biological target: T2, Adenosine receptor A3 (Homo sapiens, UniProt P0DMS8); experiment: Displacement of [125I]AB-MECA from human A3 adenosine receptor expressed in CHO cell membrane; assay type: cell membranes
T2 sequence (P0DMS8 whole entry): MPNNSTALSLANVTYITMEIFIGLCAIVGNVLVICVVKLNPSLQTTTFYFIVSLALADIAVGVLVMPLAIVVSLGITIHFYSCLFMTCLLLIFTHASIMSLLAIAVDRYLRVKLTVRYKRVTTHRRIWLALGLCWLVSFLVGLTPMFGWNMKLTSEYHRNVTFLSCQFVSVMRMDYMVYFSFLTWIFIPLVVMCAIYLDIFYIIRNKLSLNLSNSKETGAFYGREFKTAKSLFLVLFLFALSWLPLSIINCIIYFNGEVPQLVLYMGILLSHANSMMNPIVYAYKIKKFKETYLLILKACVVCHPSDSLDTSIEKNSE

Adenosine receptor A2a = Adenosine receptor A2a (Homo sapiens, UniProt P29274); experiment: Displacement of [3H]NECA from human A2A adenosine receptor expressed in CHO cell membrane; assay type: cell membranes
Sequence of Adenosine receptor A2a (P29274 whole entry): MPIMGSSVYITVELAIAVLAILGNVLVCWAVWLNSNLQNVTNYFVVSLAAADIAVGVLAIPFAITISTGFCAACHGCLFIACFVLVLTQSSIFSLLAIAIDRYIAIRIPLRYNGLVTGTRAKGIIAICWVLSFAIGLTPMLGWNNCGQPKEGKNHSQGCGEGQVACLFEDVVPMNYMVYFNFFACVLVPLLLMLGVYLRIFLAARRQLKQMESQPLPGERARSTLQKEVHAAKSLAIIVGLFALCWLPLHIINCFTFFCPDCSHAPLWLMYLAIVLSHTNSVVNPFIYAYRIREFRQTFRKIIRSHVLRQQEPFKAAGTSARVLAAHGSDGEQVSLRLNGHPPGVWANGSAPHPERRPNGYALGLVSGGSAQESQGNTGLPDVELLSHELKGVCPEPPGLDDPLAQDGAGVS

Adenosine receptor A2b = biological target: T3, Adenosine receptor A2b (Homo sapiens, UniProt P29275); experiment: Antagonist activity at human A2B receptor expressed in CHO cells assessed as inhibition of NECA-mediated cAMP accumulation; assay type: functional, cell-based
T3 sequence (P29275 whole entry): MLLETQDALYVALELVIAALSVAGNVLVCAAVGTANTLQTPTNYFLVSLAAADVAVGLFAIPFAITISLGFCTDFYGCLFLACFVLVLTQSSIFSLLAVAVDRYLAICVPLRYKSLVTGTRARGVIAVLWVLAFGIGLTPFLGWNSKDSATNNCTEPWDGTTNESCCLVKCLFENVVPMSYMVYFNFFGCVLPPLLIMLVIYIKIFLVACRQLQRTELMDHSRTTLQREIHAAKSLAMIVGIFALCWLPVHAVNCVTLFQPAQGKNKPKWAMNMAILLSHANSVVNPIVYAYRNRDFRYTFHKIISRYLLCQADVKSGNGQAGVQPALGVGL
In short: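 hA2B-expressing CHO cells, 48 h after plating, were preincubated 15 min at 37 °C in DMEM with ADA 1 U/mL and Ro20-1724 20 μM. Antagonist (1 nM–10 μM) was added for 15 min at 37 °C, then 100 nM NECA. Reaction stopped with 0.4 N HCl, lysate neutralized with 4 N KOH, and cAMP measured by competitive protein binding.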

[1] = biological target: T4, Adenosine receptor A2b (Homo sapiens) (UniProt P29275); experiment: Induction of A2B receptor-mediated cell viability of human Caco2 cells assessed as cell survival at 0.1 to 50 nM after 24 hrs by MTS assay; assay type: cell-based; settings: Caco-2
T4 sequence (whole entry): T3 sequence (P29275 whole entry)
In short: (§1)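 Caco-2 cells grown in DMEM with 10% FBS, 2 mM L-glutamine and penicillin/streptomycin at 37 °C, 5% CO2, seeded at 5000 cells/well. Next day, antagonist (0.1–50 nM) added, alone or 5 min before 100 nM NECA, for 24 h. Viability read by MTS formazan absorbance at 490 nm. Background subtracted, expressed as % untreated control, duplicate or triplicate, ≥3 experiments.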

[2] = biological target: T4, Adenosine receptor A2b (Homo sapiens); experiment: Antagonist activity at A2B receptor in human Caco2 cells assessed as reversal of NECA-induced cell death at 0.1 to 50 nM after 24 hrs by MTS assay; assay type: functional, cell-based; settings: Caco-2; in short: as §1

| Structure (SMILES) | Ki (Adenosine receptor A1) [nM] | Ki (Adenosine receptor A3) [nM] | Ki (Adenosine receptor A2a) [µM] | IC50 (Adenosine receptor A2b) [nM] | Activity [1] | inhibition [2] |
| --- | --- | --- | --- | --- | --- | --- |
| O=c1c(-c2ccco2)nnc2n(Cc3ccccc3)c3ccccc3n12 | > 10000 | > 1000 | 0.156 | 10 |  |  |
| O=c1c(-c2ccccc2)nnc2n(Cc3ccccc3)c3ccccc3n12 | 299 | > 1000 | > 10 | 54.3 |  |  |
| O=c1c(-c2ccccc2)nnc2n(CCc3ccccc3)c3ccccc3n12 | > 10000 | 328 | > 10 | 2.5 | inactive | Active |
| O=c1c(-c2ccco2)nnc2n(CCc3ccccc3)c3ccccc3n12 | > 10000 | > 1000 | 0.0158 | 5.34 |  |  |
| Oc1c(-c2ccccc2)nnc2nc3ccccc3n12 | 728 | > 1000 |  | 1.4 | inactive | Active |
| O=c1c(-c2ccco2)nnc2n(-c3ccccc3)c3ccc(Cl)cc3n12 | > 10000 | > 1000 | > 10 | 7850 |  | Active |

Further lines, with some results ahead:

| Ki (Adenosine receptor A1) [nM] | Ki (Adenosine receptor A3) [nM] | Ki (Adenosine receptor A2a) [µM] | IC50 (Adenosine receptor A2b) [nM] | Structure (SMILES) | Activity [1] | inhibition [2] |
| --- | --- | --- | --- | --- | --- | --- |
| 211 | > 1000 | 2.61 | 20.4 | Cn1c2ccccc2n2c(=O)c(-c3ccco3)nnc12 |  |  |
| 25 | > 1000 |  | 15.3 | Oc1c(-c2ccco2)nnc2nc3ccccc3n12 |  |  |
| > 10000 | > 1000 | > 10 | 3.1 | O=c1c(-c2ccccc2)nnc2n(-c3ccccc3)c3ccc(Cl)cc3n12 | inactive | Active |
| > 10000 | 702 | 0.0506 | 2.11 | O=c1c(-c2ccco2)nnc2n(-c3ccc(Cl)cc3)c3ccccc3n12 | inactive | Active |
| > 10000 | > 1000 | 3.28 | 3200 | O=c1c(-c2ccco2)nnc2n(-c3ccccc3)c3ccccc3n12 |  | Active |
| 1360 | > 1000 | > 10 | 2.42 | O=c1c(-c2ccccc2)nnc2n(-c3ccc(Cl)cc3)c3ccccc3n12 | inactive | Active |
| 62 | > 1000 | > 10 | 58 | Cn1c2ccccc2n2c(=O)c(-c3ccccc3)nnc12 |  |  |
| 83 | > 1000 | > 10 | 15 | O=c1c(-c2ccccc2)nnc2n(-c3ccccc3)c3ccccc3n12 |  |  |
